Shown are actives, neighbours in structure and some others; about 1.7% of the full set was active somewhere.
SR-BI DiI-HDL act: enhances SR-BI lipid uptake from DiI-HDL; activation, % at 12.5 µM; CHO ldlA[mSR-BI] cells, DiI-HDL uptake fluorescence, 3 h; 100 = double the neutral-control signal; 320,000 tested, 0.096% active;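 active = mean replicate activation of at least 60% and every replicate at or above 60%; inconclusive = mean or all-replicate condition met, but not both; inactive = mean below 60% and not all replicates reaching 60%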;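 note: 0% = median plate neutral-control signal and 100% = twice that signal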
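Material: SR-BI-overexpressing, LDLR-lacking CHO cells; schedule: compound exposure 3 h, 37 °C; reagent: DiI-labelled HDL at 10 µg/mL final; technique: bottom-read fluorescence, 550/595 nm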
C2C12 statin: protects C2C12 myotubes from simvastatin toxicity. ATP luminescence, 48 h; scaled: DMSO 0, geranylgeraniol control 100. rescue of ATP level, % at 7.49 µM. 330,000 tested, 0.78% active;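 active = mean ATP rescue above about 67%, or every replicate alone reaching that limit, limit read from the data, passing the limit was not always enough; inconclusive = no clear call, values can overlap the other calls; inactive = mean under the limit and some replicate under it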;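 note: myotubes were challenged with 10 µM simvastatin during compound exposure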
SR-BI DiI inh: inhibitors of mouse SR-BI mediated HDL lipid uptake | Q61009 | ldlA[mSR-BI] CHO cells, DiI-HDL uptake fluorescence, 3 h | inhibition, % at 12.5 µM | 320,000 tested, 0.96% active | AID 488896;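 active = mean replicate inhibition of at least 70% and a set share of replicates each scoring 70 or more; inconclusive = meets just one of the two criteria; inactive = fails both criteria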;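 note: 0% = median of neutral control wells and 100% = median of positive control wells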
Target sequence (Q61009 whole entry, looked up): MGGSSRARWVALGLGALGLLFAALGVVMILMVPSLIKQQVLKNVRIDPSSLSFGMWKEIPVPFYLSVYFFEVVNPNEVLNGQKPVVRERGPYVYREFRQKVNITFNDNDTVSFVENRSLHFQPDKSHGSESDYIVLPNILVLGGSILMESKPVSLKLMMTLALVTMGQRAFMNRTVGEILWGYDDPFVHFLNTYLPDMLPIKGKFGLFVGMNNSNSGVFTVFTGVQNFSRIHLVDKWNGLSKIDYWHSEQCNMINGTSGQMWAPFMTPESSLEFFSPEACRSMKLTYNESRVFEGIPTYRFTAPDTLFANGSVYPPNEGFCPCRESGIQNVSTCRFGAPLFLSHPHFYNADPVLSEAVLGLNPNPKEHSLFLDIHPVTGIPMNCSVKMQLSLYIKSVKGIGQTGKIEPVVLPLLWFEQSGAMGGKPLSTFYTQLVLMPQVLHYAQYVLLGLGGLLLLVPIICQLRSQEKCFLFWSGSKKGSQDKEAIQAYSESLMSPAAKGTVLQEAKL
Vif inh: HIV Vif inhibition; HEK293T cells, Vif self-association by quenched fluorescence, imaging, 24 h; inhibition, % at 7.49 µM; 340,000 tested, 0.35% active; AID 602346; in the data active = inhibition above about 50%, passing the limit was not always enough; inconclusive = no clear call, values can overlap the other calls; inactive = below about 31%
An asterisk follows results filed as active; ? = inconclusive; nt = no result given.

SMILES | SR-BI DiI-HDL act | C2C12 statin | SR-BI DiI inh | Vif inh
COCC#Cc1ccc2c(c1)O[C@@H](CN(C)C(=O)Nc1ccccc1F)[C@@H](C)CN([C@@H](C)CO)S2(=O)=O | nt | 17 | nt | nt
Oc1ccc(Br)cc1-c1cc(-c2ccc(Cl)cc2)n[nH]1 | -75 | nt | 75* | -3
COc1ccc(/C=N/Nc2nc3ccccc3s2)cc1O | -27 | nt | 27 | -7
CC1CN(S(=O)(=O)c2ccc(C(=O)NCCCn3ccnc3)cc2)CC(C)O1 (configuration not stated) | 9 | nt | -9 | 52*
COCC(=O)N(C)C[C@@H]1Oc2ncc(-c3ccc(F)cc3)cc2C(=O)N([C@@H](C)CO)C[C@H]1C | nt | -3 | nt | nt
C[C@@H]1CN([C@H](C)CO)C(=O)c2cc(NC(=O)Nc3cccc4ccccc34)ccc2O[C@@H](C)CCCCO[C@H]1CN(C)S(=O)(=O)c1ccc(F)cc1 | nt | 36 | nt | nt
C[C@H]1CN([C@@H](C)CO)C(=O)Cc2cc(NC(=O)CCCN(C)C)ccc2O[C@@H]1CN(C)S(=O)(=O)c1ccccc1 | nt | -15 | nt | nt
N#CC1CN(C(c2ccccc2)c2ccccc2)C1 | 10 | 107* | -10 | -2
Cc1cccc(/C=N/NC(=O)c2ccc3c(c2)OCCO3)c1O | -111 | -85 | 111* | -20
CCNC(=O)[C@H]1[C@H](CO)[C@H]2Cn3c(cccc3=O)[C@H]2N1CC1CCCCC1 | nt | 18 | nt | nt
Cc1cccc(C(=O)NN/C=C/C(=O)c2ccccc2)c1 | -89 | 2 | 89* | 19
COc1ccc(NC(=O)CCn2c(=O)c3cccn3c3ccccc32)c(OC)c1 | -75 | 0 | 75* | 0
CC(=O)Nc1ccc(Nc2nc(-c3sc(C)nc3C)cs2)cc1 | -74 | -11 | 74* | -14
C[C@@H]1CN([C@@H](C)CO)C(=O)Cc2cc(NS(=O)(=O)c3ccc(F)cc3)ccc2O[C@@H]1CN(C)C(=O)NC1CCCCC1 | nt | 38 | nt | nt
CC(CN)(NS(=O)(=O)c1ccccc1)c1ccccc1 (configuration not stated) | -4 | 8 | 4 | 66*
C[C@@H]1CN([C@@H](C)CO)C(=O)c2cc(NC(=O)Nc3ccc(C(F)(F)F)cc3)ccc2O[C@H]1CN(C)Cc1ccc(C(=O)Nc2ccccc2N)cc1 | nt | 49 | nt | nt
O=C(NC1CCC1)[C@H]1[C@H](CO)[C@H]2Cn3c(cccc3=O)[C@H]2N1CCc1ccccc1 | nt | 1 | nt | nt
COc1ccc(N2CCN(C(=O)COc3ccc4c(C)cc(=O)oc4c3C)CC2)cc1 | -13 | 107* | 13 | 9
CCOc1ccccc1C1C2=C(COC2=O)Nc2cc3c(cc21)OCO3 (configuration not stated) | -2 | nt | 2 | 81*
CCCNC(=O)C[C@@H]1CC[C@@H]2[C@@H](COc3ccc(NC(=O)Nc4ccccc4F)cc3C(=O)N2C)O1 | nt | -14 | nt | nt
CCC(=O)N1C[C@H](O)COC[C@H]2O[C@@H](CC(=O)N3CCCCC3)CC[C@@H]21 | nt | 4 | nt | nt
CNC[C@H]1OCCCC[C@@H](C)Oc2ccc(NC(=O)CCCN(C)C)cc2C(=O)N([C@H](C)CO)C[C@@H]1C | nt | -2 | nt | nt
CO[C@H]1CN(C)C(=O)c2cc(NC(=O)Nc3ccccc3)ccc2OC[C@H](C)N(C(=O)Nc2c(C)noc2C)C[C@H]1C | nt | -20 | nt | nt
Cc1cc(Br)c(OCc2ccc(C(=O)N/N=C/c3ccc[nH]3)cc2)c(Br)c1 | -91 | -118 | 91* | -11
Cc1cc(NC(=O)c2sc(Nc3ccc(F)c(Cl)c3)nc2N)no1 | -87 | -12 | 87* | -3
SMILES | SR-BI DiI-HDL act | C2C12 statin | SR-BI DiI inh | Vif inh
COc1cc(OC)c(NC(=O)CCNS(=O)(=O)c2cc(Br)cnc2N)cc1Cl | -29 | 94* | 29 | -9
O=C(Nc1ccc(Cl)c(S(=O)(=O)N2CCOCC2)c1)c1ccc2c(c1)OCCO2 | -72 | -31 | 72* | -21
Cc1ccsc1/C=N/NC(=O)c1ccc(-n2cccc2)cc1 | -77 | nt | 77* | -2
Cn1c(=O)c([N+](=O)[O-])c(NCc2ccccc2)c2ccccc21 | nt | 122* | 3 | -1
COC(=O)c1ccc(CSc2nnc(Nc3ccc(C)cc3)s2)o1 | nt | 95* | nt | -3
COc1ccc(C(=O)NCC2(c3ccccc3)CCCC2)c(OC)c1 | -22 | 6 | 22 | -9
CNc1nc(Nc2ccc([N+](=O)[O-])cc2)nc(OCC(F)(F)F)n1 | -6 | -13 | 6 | 28
CCOc1ccc(/C=C/C(=O)N(CC)CC(=O)Nc2ccc3c(c2)OCCO3)cc1OC | -71 | -5 | ? | -8
Cc1cc(-c2nc3ncccc3o2)ccc1NC(=O)c1ccc([N+](=O)[O-])o1 | 3 | -16 | -3 | ?
C[C@@H]1CN([C@H](C)CO)C(=O)c2cc(NC(=O)Nc3cccc4ccccc34)ccc2O[C@H]1CN(C)Cc1ccc(C(=O)Nc2ccccc2N)cc1 | nt | 30 | nt | nt
C[C@@H]1CN([C@H](C)CO)C(=O)c2c(c3ccccc3n2C)-c2ccccc2CO[C@@H]1CN(C)C(=O)c1ccccc1 | nt | 9 | nt | nt
Cc1cc(C)n2c(SCc3c(C)noc3C)nnc2n1 | -8 | 93* | 8 | -2
CCCOc1ccc(-c2c(C(=O)N/N=C/c3ccc(C)cc3)nnn2-c2nonc2N)cc1 | nt | 4 | nt | 54*
COc1ccc(S(=O)(=O)Nc2ccc3c(c2)CC(=O)N([C@@H](C)CO)C[C@@H](C)[C@H](CN(C)Cc2ccc(Oc4ccccc4)cc2)O3)cc1 | nt | 97* | nt | nt
C/C(=N\N1C(=O)c2ccccc2NC1c1ccccc1)c1ccccc1O (configuration not stated) | -85 | 4 | 85* | 11
O=[N+]([O-])c1ccc(NN=Cc2cc(Br)ccc2O)nc1 | -135 | 13 | 135* | 0
CCOC(=O)c1c(N)c(C#N)c2n1CCCCC2 | 1 | -4 | -1 | 16
O=C1CSC(c2cn(-c3ccccc3)nc2-c2ccccc2)N1Cc1ccco1 (configuration not stated) | 2 | 74* | -2 | 0
COc1ccc(NC(=O)N(C)C[C@H]2Oc3c(NC(=O)NC(C)C)cccc3C(=O)N([C@H](C)CO)C[C@@H]2C)cc1 | -53 | 96* | 53 | 5
CC(C)C#Cc1ccc2c(c1)O[C@@H](CN(C)CC1CCOCC1)[C@@H](C)CN([C@@H](C)CO)S2(=O)=O | nt | 7 | nt | nt
CC1(C)Cc2nc3sc4c(NCCO)ncnc4c3cc2CS1 | -79 | -7 | 79* | 0
COc1cc(/C=C/C(=O)N2CCN(CC(O)COc3ccccc3)CC2)cc(OC)c1OC (configuration not stated) | -79 | 7 | 79* | -5
O=C(COc1ccccc1)Nc1ccc2c(c1)C(=O)N(CC1CCCO1)C2=O (configuration not stated) | -26 | nt | 40 | -2
Cn1ncc(C#N)c1/N=C/N1CCCCCC1 | 24 | -5 | -24 | 4
Cc1cc(NC(=O)CSc2nnc(-c3ccoc3C)n2N)no1 | 3 | 5 | -3 | -17
CSc1nc(-c2ccco2)nn1S(=O)(=O)c1ccc(C)cc1 | 19 | -3 | -19 | 8
CN1CCN(CCN2CCn3c2nc2ccccc23)CC1 | -21 | 81* | 21 | 11
O=C(C[C@H]1CC[C@@H](NC(=O)Nc2cc(F)ccc2F)[C@H](CO)O1)NCc1ccncn1 | nt | 7 | nt | nt
C/C(CCc1ccc2c(c1)OCO2)=N\NC(=S)NC(C)C | -77 | 2 | 77* | 8
Cc1ccc(CNC(=O)CNS(=O)(=O)c2cccc3nsnc23)cc1 | nt | 101* | nt | 2

Screening data: PubChem, Broad Institute
